Source: ChEMBL document CHEMBL1142148, “Antibiotic susceptibility profile of bifidobacteria as affected by oxgall, acid, and hydrogen peroxide stress” (2007)
Converted amounts (≈) assume the structure as drawn.

Tests used:
[1] = test system: Bifidobacterium animalis; experiment: Antimicrobial activity against Bifidobacterium animalis ATCC 27536; type: functional
How it was run: (§1)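 Broth microdilution in MRS plus 0.05% L-cysteine-HCl. Mid-log culture adjusted to OD650 0.1, giving about 2.5 × 10^4 to 5.0 × 10^4 CFU/well, then added to twofold serial dilutions of agent. Plates incubated anaerobically at 37°C for 18 h and read at OD650. MIC is the lowest concentration matching the uninoculated blank OD, taken as the median of four repeats.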

[2] = test system: Bifidobacterium bifidum; experiment: Antimicrobial activity against Bifidobacterium bifidum R0071; type: functional; how it was run: as §1
[3] = test system: Bifidobacterium bifidum; experiment: Antimicrobial activity against Bifidobacterium bifidum ATCC 15696; type: functional; how it was run: as §1
[4] = test system: Bifidobacterium bifidum; experiment: Antimicrobial activity against Bifidobacterium bifidum BB12; type: functional; how it was run: as §1
[5] = test system: Bifidobacterium breve; experiment: Antimicrobial activity against Bifidobacterium breve ATCC 15700; type: functional; how it was run: as §1
[6] = Antimicrobial activity against Bifidobacterium infantis ATCC 15697; type: functional, Bifidobacterium longum subsp. infantis; conditions: Bifidobacterium longum; how it was run: as §1
[7] = test system: Bifidobacterium longum; experiment: Antimicrobial activity against Bifidobacterium longum ATCC 15708; type: functional; how it was run: as §1
[8] = test system: Bifidobacterium longum; experiment: Antimicrobial activity against Bifidobacterium longum R0175; type: functional; how it was run: as §1
[9] = test system: Bifidobacterium longum; experiment: Antimicrobial activity against Bifidobacterium longum P/N 601377; type: functional; how it was run: as §1
[10] = test system: Bifidobacterium pseudolongum; experiment: Antimicrobial activity against Bifidobacterium pseudolongum ATCC 25562; type: functional; how it was run: as §1
[11] = test system: Bifidobacterium thermophilum; experiment: Antimicrobial activity against Bifidobacterium thermophilum ATCC 25866; type: functional; how it was run: as §1
[12] = test system: Bifidobacterium breve; experiment: Antimicrobial activity against Bifidobacterium breve R0070; type: functional; how it was run: as §1
[13] = test system: Bifidobacterium animalis; experiment: Antimicrobial activity against 60 min 1 M HCl-stressed Bifidobacterium animalis ATCC 27536 after 18 hrs; type: functional
How it was run: (§2)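 Mid-log MRS culture pelleted and resuspended in MRS broth brought to pH 2.0 with 1 M HCl, held anaerobically at 37°C for 60 min, then subcultured in MRS (pH 6.5) for 24 h anaerobically before MIC testing by broth microdilution (as for unstressed cells). Table footnote gives 18 h anaerobic regrowth after the stress. MIC is the median of four repetitions.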

[14] = test system: Bifidobacterium bifidum; experiment: Antimicrobial activity against 60 min 1 M HCl-stressed Bifidobacterium bifidum R0071 after 18 hrs; type: functional; how it was run: as §2
[15] = test system: Bifidobacterium bifidum; experiment: Antimicrobial activity against 60 min 1 M HCl-stressed Bifidobacterium bifidum BB12 after 18 hrs; type: functional; how it was run: as §2
[16] = test system: Bifidobacterium breve; experiment: Antimicrobial activity against 60 min 1 M HCl-stressed Bifidobacterium breve ATCC 15700 after 18 hrs; type: functional; how it was run: as §2
[17] = test system: Bifidobacterium breve; experiment: Antimicrobial activity against 60 min 1 M HCl-stressed Bifidobacterium breve R0070 after 18 hrs; type: functional; how it was run: as §2
[18] = Antimicrobial activity against 60 min 1 M HCl-stressed Bifidobacterium infantis ATCC 15697 after 18 hrs; type: functional, Bifidobacterium longum subsp. infantis; conditions: Bifidobacterium longum; how it was run: as §2
[19] = test system: Bifidobacterium longum; experiment: Antimicrobial activity against 60 min 1 M HCl-stressed Bifidobacterium longum ATCC 15707 after 18 hrs; type: functional; how it was run: as §2
[20] = test system: Bifidobacterium longum; experiment: Antimicrobial activity against 60 min 1 M HCl-stressed Bifidobacterium longum R0175 after 18 hrs; type: functional; how it was run: as §2
[21] = test system: Bifidobacterium longum; experiment: Antimicrobial activity against 60 min 1 M HCl-stressed Bifidobacterium longum P/N 601377 after 18 hrs; type: functional; how it was run: as §2
[22] = test system: Bifidobacterium pseudolongum; experiment: Antimicrobial activity against 60 min 1 M HCl-stressed Bifidobacterium pseudolongum ATCC 25562 after 18 hrs; type: functional; how it was run: as §2
[23] = test system: Bifidobacterium thermophilum; experiment: Antimicrobial activity against 60 min 1 M HCl-stressed Bifidobacterium thermophilum ATCC 25866 after 18 hrs; type: functional; how it was run: as §2
[24] = test system: Bifidobacterium animalis; experiment: Antimicrobial activity against 90 mins oxgall-stressed Bifidobacterium animalis ATCC 27536 after 18 hrs; type: functional
How it was run: (§3)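 Cells pelleted from mid-log MRS culture and resuspended in MRS (initial pH 6.5) with 0.3% (wt/vol) oxgall for 90 min anaerobically at 37°C. They were then regrown in MRS pH 6.5 for 24 h (footnote: 18 h) anaerobically and tested for MIC by the same broth microdilution assay. Median of four repetitions.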

[25] = test system: Bifidobacterium bifidum; experiment: Antimicrobial activity against 90 mins oxgall-stressed Bifidobacterium bifidum R0071 after 18 hrs; type: functional; how it was run: as §3
[26] = test system: Bifidobacterium bifidum; experiment: Antimicrobial activity against 90 mins oxgall-stressed Bifidobacterium bifidum ATCC 15696 after 18 hrs; type: functional; how it was run: as §3
[27] = test system: Bifidobacterium bifidum; experiment: Antimicrobial activity against 90 mins oxgall-stressed Bifidobacterium bifidum BB12 after 18 hrs; type: functional; how it was run: as §3
[28] = test system: Bifidobacterium breve; experiment: Antimicrobial activity against 90 mins oxgall-stressed Bifidobacterium breve ATCC 15700 after 18 hrs; type: functional; how it was run: as §3
[29] = test system: Bifidobacterium breve; experiment: Antimicrobial activity against 90 mins oxgall-stressed Bifidobacterium breve R0070 after 18 hrs; type: functional; how it was run: as §3
[30] = Antimicrobial activity against 90 mins oxgall-stressed Bifidobacterium infantis ATCC 15697 after 18 hrs; type: functional, Bifidobacterium longum subsp. infantis; conditions: Bifidobacterium longum; how it was run: as §3
[31] = test system: Bifidobacterium longum; experiment: Antimicrobial activity against 90 mins oxgall-stressed Bifidobacterium longum ATCC 15707 after 18 hrs; type: functional; how it was run: as §3
[32] = test system: Bifidobacterium longum; experiment: Antimicrobial activity against 90 mins oxgall-stressed Bifidobacterium longum ATCC 15708 after 18 hrs; type: functional; how it was run: as §3
[33] = test system: Bifidobacterium longum; experiment: Antimicrobial activity against Bifidobacterium longum ATCC 15707; type: functional; how it was run: as §1
[34] = test system: Bifidobacterium longum; experiment: Antimicrobial activity against 90 mins oxgall-stressed Bifidobacterium longum R0175 after 18 hrs; type: functional; how it was run: as §3
[35] = test system: Bifidobacterium longum; experiment: Antimicrobial activity against 90 mins oxgall-stressed Bifidobacterium longum P/N 601377 after 18 hrs; type: functional; how it was run: as §3
[36] = test system: Bifidobacterium pseudolongum; experiment: Antimicrobial activity against 90 mins oxgall-stressed Bifidobacterium pseudolongum ATCC 25562 after 18 hrs; type: functional; how it was run: as §3
[37] = test system: Bifidobacterium thermophilum; experiment: Antimicrobial activity against 90 mins oxgall-stressed Bifidobacterium thermophilum ATCC 25866 after 18 hrs; type: functional; how it was run: as §3
[38] = test system: Bifidobacterium animalis; experiment: Antimicrobial activity against 90 mins hydrogen peroxide-stressed Bifidobacterium animalis ATCC 27536 after 18 hrs; type: functional
How it was run: (§4)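 Stress applied for 90 min at 37°C under anaerobic conditions, using MRS (initial pH 6.5) containing H2O2 at each strain's own inhibitory concentration. The H2O2 level was set beforehand by microplate tolerance testing. Challenged cells were regrown in MRS for 24 h (footnote: 18 h) before MIC testing by broth microdilution. Median of four repetitions.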

[39] = test system: Bifidobacterium bifidum; experiment: Antimicrobial activity against 90 mins hydrogen peroxide-stressed Bifidobacterium bifidum R0071 after 18 hrs; type: functional; how it was run: as §4
[40] = test system: Bifidobacterium bifidum; experiment: Antimicrobial activity against 90 mins hydrogen peroxide-stressed Bifidobacterium bifidum BB12 after 18 hrs; type: functional; how it was run: as §4
[41] = test system: Bifidobacterium breve; experiment: Antimicrobial activity against 90 mins hydrogen peroxide-stressed Bifidobacterium breve ATCC 15700 after 18 hrs; type: functional; how it was run: as §4
[42] = test system: Bifidobacterium breve; experiment: Antimicrobial activity against 90 mins hydrogen peroxide-stressed Bifidobacterium breve R0070 after 18 hrs; type: functional; how it was run: as §4
[43] = test system: Bifidobacterium longum; experiment: Antimicrobial activity against 90 mins hydrogen peroxide-stressed Bifidobacterium longum ATCC 15707 after 18 hrs; type: functional; how it was run: as §4
[44] = test system: Bifidobacterium longum; experiment: Antimicrobial activity against 90 mins hydrogen peroxide-stressed Bifidobacterium longum ATCC 15708 after 18 hrs; type: functional; how it was run: as §4
[45] = test system: Bifidobacterium longum; experiment: Antimicrobial activity against 90 mins hydrogen peroxide-stressed Bifidobacterium longum R0175 after 18 hrs; type: functional; how it was run: as §4
[46] = test system: Bifidobacterium longum; experiment: Antimicrobial activity against 90 mins hydrogen peroxide-stressed Bifidobacterium longum P/N 601377 after 18 hrs; type: functional; how it was run: as §4
[47] = test system: Bifidobacterium thermophilum; experiment: Antimicrobial activity against 90 mins hydrogen peroxide-stressed Bifidobacterium thermophilum ATCC 25866 after 18 hrs; type: functional; how it was run: as §4

SMILES: NC[C@H]1O[C@H](O[C@H]2[C@H](O)[C@@H](O[C@H]3O[C@H](CO)[C@@H](O)[C@H](N)[C@H]3O)[C@H](N)C[C@@H]2N)[C@H](O)[C@@H](O)[C@@H]1O [KANAMYCIN]
- MIC [1]: 500 µg/mL (≈ 1030 µM)
- MIC [2]: 500 µg/mL (≈ 1030 µM)
- MIC [3]: > 500 µg/mL
- MIC [4]: > 500 µg/mL
- MIC [5]: > 500 µg/mL
- MIC [6]: > 500 µg/mL
- MIC [7]: 500 µg/mL (≈ 1030 µM)
- MIC [8]: 500 µg/mL (≈ 1030 µM)
- MIC [9]: 250 µg/mL (≈ 516 µM)
- MIC [10]: > 500 µg/mL
- MIC [11]: > 500 µg/mL
- MIC [12]: 500 µg/mL (≈ 1030 µM)
- MIC [13]: 500 µg/mL (≈ 1030 µM)
- MIC [14]: 0.98 µg/mL (≈ 2.02 µM)
- MIC [15]: 250 µg/mL (≈ 516 µM)
- MIC [16]: 500 µg/mL (≈ 1030 µM)
- MIC [17]: 500 µg/mL (≈ 1030 µM)
- MIC [18]: 500 µg/mL (≈ 1030 µM)
- MIC [19]: 500 µg/mL (≈ 1030 µM)
- MIC [20]: 250 µg/mL (≈ 516 µM)
- MIC [21]: 250 µg/mL (≈ 516 µM)
- MIC [22]: 250 µg/mL (≈ 516 µM)
- MIC [23]: 500 µg/mL (≈ 1030 µM)
- MIC [24]: 500 µg/mL (≈ 1030 µM)
- MIC [25]: 500 µg/mL (≈ 1030 µM)
- MIC [26]: 125 µg/mL (≈ 258 µM)
- MIC [27]: 500 µg/mL (≈ 1030 µM)
- MIC [28]: 500 µg/mL (≈ 1030 µM)
- MIC [29]: 500 µg/mL (≈ 1030 µM)
- MIC [30]: > 500 µg/mL
- MIC [31]: 250 µg/mL (≈ 516 µM)
- MIC [32]: 500 µg/mL (≈ 1030 µM)
- MIC [33]: 500 µg/mL (≈ 1030 µM)
- MIC [34]: 500 µg/mL (≈ 1030 µM)
- MIC [35]: 250 µg/mL (≈ 516 µM)
- MIC [36]: 500 µg/mL (≈ 1030 µM)
- MIC [37]: 500 µg/mL (≈ 1030 µM)
- MIC [38]: 500 µg/mL (≈ 1030 µM)
- MIC [39]: 500 µg/mL (≈ 1030 µM)
- MIC [40]: 500 µg/mL (≈ 1030 µM)
- MIC [41]: > 500 µg/mL
- MIC [42]: 500 µg/mL (≈ 1030 µM)
- MIC [43]: 500 µg/mL (≈ 1030 µM)
- MIC [44]: 500 µg/mL (≈ 1030 µM)
- MIC [45]: 500 µg/mL (≈ 1030 µM)
- MIC [46]: 250 µg/mL (≈ 516 µM)
- MIC [47]: 500 µg/mL (≈ 1030 µM)
